Publication PMC8925131 (Experimental cell research, 2021)

Columns and labels:
[1] = target: T1, Plekha7 (D175K) PH domain (Homo sapiens, UniProt Q6IQ23, D175K); experiment: Isothermal titration calorimetry; type: binding; conditions: ITC, diC8-PI, D175K mutant versus wild-type PH domain
T1 sequence (Q6IQ23 164-298 D175K): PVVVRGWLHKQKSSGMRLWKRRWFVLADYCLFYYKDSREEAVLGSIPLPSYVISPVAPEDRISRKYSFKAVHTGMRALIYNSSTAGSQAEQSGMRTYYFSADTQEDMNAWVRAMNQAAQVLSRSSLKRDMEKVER
In short: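 Human Plekha7 PH domain (residues 164–298, D175K mutant alongside wild type) was GST-vector expressed in E. coli BL21. ITC was run at 23 °C: 50 µM PH domain titrated with 0.5–1.0 mM diC8-phosphoinositides (PI(3,4)P2, PI(3,5)P2, PI(4,5)P2, PI(3,4,5)P3) in 30 mM NaCl, 15 mM Tris pH 7.6, 0.2 mM TCEP. Integrated heats were fit to a single-site model for Kd, reported as mean with SD.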

mutant KRas CRC cells = experiment: Growth of mutant KRas CRC cells; type: cell-based; conditions: mutant KRas CRC cells (Figure S12C)
wild type KRas CRC cells = experiment: Growth of wild type KRas CRC cells; type: cell-based; conditions: wild type KRas CRC cells (Figure S12C)
[2] = target: Plekha7-GFP (Pleckstrin homology domain containing, family A member 7, GFP fusion) (human) (UniProt Q6IQ23); experiment: FRET or BRET
Chain of Plekha7-GFP (Pleckstrin homology domain containing, family A member 7, GFP fusion) (human) (Q6IQ23 whole entry, the tested form may be a part): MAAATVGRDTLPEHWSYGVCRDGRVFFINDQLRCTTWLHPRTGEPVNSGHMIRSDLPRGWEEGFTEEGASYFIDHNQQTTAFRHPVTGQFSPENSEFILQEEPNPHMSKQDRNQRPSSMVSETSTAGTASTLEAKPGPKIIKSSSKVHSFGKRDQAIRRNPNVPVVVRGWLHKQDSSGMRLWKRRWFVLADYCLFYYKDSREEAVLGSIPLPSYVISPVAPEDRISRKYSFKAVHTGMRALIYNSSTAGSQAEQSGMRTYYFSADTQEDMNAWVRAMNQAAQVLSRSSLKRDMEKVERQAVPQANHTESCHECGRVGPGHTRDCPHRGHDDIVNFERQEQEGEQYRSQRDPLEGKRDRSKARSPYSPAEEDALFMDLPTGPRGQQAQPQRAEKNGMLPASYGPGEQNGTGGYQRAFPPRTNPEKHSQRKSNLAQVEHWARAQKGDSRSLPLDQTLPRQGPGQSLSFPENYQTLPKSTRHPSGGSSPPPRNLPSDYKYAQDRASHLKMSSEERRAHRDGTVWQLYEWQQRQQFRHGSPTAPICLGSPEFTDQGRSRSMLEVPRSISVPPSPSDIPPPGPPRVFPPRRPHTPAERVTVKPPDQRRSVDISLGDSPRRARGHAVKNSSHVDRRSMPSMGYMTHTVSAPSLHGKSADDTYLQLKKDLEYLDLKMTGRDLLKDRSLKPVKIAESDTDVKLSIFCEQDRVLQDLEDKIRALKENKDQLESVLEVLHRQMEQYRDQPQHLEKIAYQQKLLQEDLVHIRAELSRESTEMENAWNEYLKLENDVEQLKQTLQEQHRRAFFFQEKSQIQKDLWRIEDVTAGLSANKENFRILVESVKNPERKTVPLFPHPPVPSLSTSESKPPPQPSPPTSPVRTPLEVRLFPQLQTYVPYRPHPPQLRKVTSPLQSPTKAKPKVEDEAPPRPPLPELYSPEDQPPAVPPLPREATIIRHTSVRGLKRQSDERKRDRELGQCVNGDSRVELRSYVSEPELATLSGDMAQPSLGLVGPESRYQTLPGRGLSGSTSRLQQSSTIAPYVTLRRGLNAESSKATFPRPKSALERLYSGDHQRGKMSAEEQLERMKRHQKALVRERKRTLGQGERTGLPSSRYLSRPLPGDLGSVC

mutant BRaf CRC cells = experiment: Growth of mutant BRaf CRC cells; type: cell-based; conditions: mutant BRaf CRC cells (Figure S12C)

increase in affinity for Plekha7 (D175K) compared with the wild-type protein [1] [fold]	Compound	inhibition of mutant KRas CRC cell growth (mutant KRas CRC cells)	effect on growth of wild type KRas CRC cells (wild type KRas CRC cells)	also measured
10	CCCCCCCC(=O)OC[C@H](COP(=O)(O)O[C@H]1[C@H](O)[C@@H](OP(=O)(O)O)[C@H](OP(=O)(O)O)[C@@H](OP(=O)(O)O)[C@H]1O)OC(=O)CCCCCCC [PI(3,4,5)P3]	–	–	–
–	CCCCCCCC(=O)OC[C@H](COP(=O)(O)O[C@@H]1[C@H](O)[C@H](O)[C@@H](OP(=O)(O)O)[C@H](OP(=O)(O)O)[C@H]1O)OC(=O)CCCCCCC [PI(4,5)P2]	–	–	change of affinity for Plekha7 (D175K) compared with wild-type [1]: did not change
–	CCCCCCCCCCCCCCCCCCOC[C@H](COP(=O)(O)OC1C(O)[C@@H](O)C(O)C[C@H]1O)OC (stereo partly drawn) [DPIEL]	selective inhibition	without affecting the growth	–
10	CCCCCCCC(=O)OC[C@H](COP(=O)(O)O[C@H]1[C@H](O)[C@@H](O)[C@H](OP(=O)(O)O)[C@@H](OP(=O)(O)O)[C@H]1O)OC(=O)CCCCCCC [PI(3,4)P2]	–	–	–
–	wild-type KRas-RFP (from UniProt P01116 1-189) (natural protein)	–	–	average fluorescence lifetime of Plekha7-GFP [2]: 1.9 ns
–	CC1(C)Oc2ccc(-c3csc(Cn4nc(CCO)c5ccccc5c4=O)n3)cc2O1 [PHT-7704, 2-((4-(2,2-dimethylbenzo[d][1,3]dioxol-5-yl)thiazol-2-yl)methyl)-4-(2-hydroxyethyl)phthalazin-1(2H)-one]	selective inhibition	without affecting the growth	inhibition of growth of mutant BRaf CRC cells (mutant BRaf CRC cells): inhibited the growth
